Source: ChEMBL document CHEMBL1144865, “N-aminoimidazole derivatives inhibiting retroviral replication via a yet unidentified mode of action” (J Med Chem, 2003)

Assays:
[1] = tested on: MT4; test: Concentration that reduced the MT-4 cell viability by 50%.; assay type: functional, Homo sapiens
How it was run: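 Mock-infected MT-4 cells, run in parallel with the antiviral assay, were exposed to compound. Viability on day 5 was read by MTT colorimetry. The value is the concentration lowering viability by 50%. Averages ± SD from at least two independent experiments.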

[2] = tested on: Human immunodeficiency virus 1; test: Concentration required to inhibit the viral (HIV-1 IIIB strain) cytopathic effect by 50% in MT-4 cells.; assay type: functional, organism-based; conditions: Human immunodeficiency virus 1, MT4
How it was run: (§1)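 Virus-infected MT-4 cells cultured with serial compound dilutions; viability measured 5 days after infection by MTT tetrazolium colorimetric read-out. The value is the concentration protecting 50% of cells from viral cytopathic effect. Averages ± SD from at least two independent experiments. HIV-2 and SIV stocks came from infected MT-4 culture supernatants.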

[3] = tested on: Human immunodeficiency virus 1; test: Concentration required to inhibit the viral (HIV-1 NL4.3 strain) cytopathic effect by 50% in MT-4 cells.; assay type: functional, organism-based; conditions: Human immunodeficiency virus 1, MT4; how it was run: as §1
[4] = tested on: Human immunodeficiency virus 2; test: Concentration required to inhibit the viral (HIV-2 ROD) cytopathic effect by 50% in MT-4 cells.; assay type: functional, organism-based, MT4; how it was run: as §1
[5] = tested on: Simian immunodeficiency virus; test: Concentration required to inhibit the viral (SIV mac251) cytopathic effect by 50% in MT-4 cells.; assay type: functional, organism-based, MT4; how it was run: as §1
[6] = tested on: Human immunodeficiency virus 1; test: Concentration required to inhibit the viral (HIV-1 NNRTI resistant strain) cytopathic effect by 50% in MT-4 cells.; assay type: functional, organism-based; conditions: Human immunodeficiency virus 1, MT4
How it was run: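 MT-4 cells infected with HIV-1(III_B)-derived strain S0561945 (K103N + Y181C RT mutations, NNRTI-resistant). Cultured with varying compound concentrations; viability read on day 5 post-infection by MTT tetrazolium colorimetry. Value is the concentration giving 50% protection against virus-induced cytopathic effect. Cytotoxicity measured in parallel on mock-infected cells at day 5. Averages ± SD from at least two independent experiments.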

[7] = Human immunodeficiency virus 2, MT4
[8] = Simian immunodeficiency virus, mac251, MT4

| SMILES | IC50 [2] [µM] | IC50 [3] [µM] | IC50 [4, 7] [µM] | IC50 [5, 8] [µM] | IC50 ([4]; mt4) [µM] | IC50 ([5]; mt4) [µM] | CC50 ([1]; Homo sapiens, MT4) [µM] | IC50 [6] [µM] | CC50 [1] [µM] |
| --- | --- | --- | --- | --- | --- | --- | --- | --- | --- |
| Cc1cccc(Nn2cnc(C)c2C)c1 | > 312 | > 312 | > 312 | > 312 | – | – | 312 | – | – |
| COc1cccc(NN2C(S)=NC(C)C2c2ccccc2)c1 (stereo not given) | 4.78 | 9.79 | > 38 | > 38 | – | – | 38 | > 38 | – |
| CC1N=C(S)N(Nc2cccc([N+](=O)[O-])c2)C1c1ccccc1 (stereo not given) | 7.29 | 11.2 | > 48.3 | 7.54 | – | – | 48.3 | 42.2 | – |
| Cc1nc(S)n(Nc2cccc(Cl)c2)c1-c1cccc(Br)c1 | 8.54 | 5.6 | 10.5 | 1.75 | – | – | 44 | 3 | – |
| CCC1N=C(S)N(Nc2cccc(C)c2)C1c1ccccc1 (stereo not given) | 17.6 | 12.8 | > 53.6 | > 53.6 | – | – | 53.6 | ≥ 53.6 | – |
| Cc1nc(S)n(Nc2cccc(Cl)c2)c1-c1ccc(Cl)cc1 | > 40.8 | > 40.8 | > 40.8 | 7.71 | – | – | 40.8 | > 40.8 | – |
| Cc1cccc(NN2C(S)=NC(C(C)C)C2c2ccccc2)c1 (stereo not given) | > 42.6 | > 42.6 | > 42.6 | > 42.6 | – | – | 42.6 | > 42.6 | – |
| SC1=NC(c2ccccc2)C(c2ccccc2)N1Nc1cccc(Cl)c1 (stereo not given) | > 36.3 | > 36.3 | > 36.3 | > 36.3 | – | – | 36.3 | > 36.3 | – |
| COc1cccc(Nn2cnc(C)c2-c2ccccc2)c1 | > 34.4 | > 34.4 | > 34.4 | > 34.4 | – | – | 34.4 | – | – |
| CCc1ncn(Nc2cccc(C)c2)c1-c1ccccc1 | > 27.9 | > 27.9 | > 27.9 | > 27.9 | – | – | 27.9 | – | – |
| Cc1ncn(Nc2ccccc2)c1C | > 351 | > 351 | > 351 | > 351 | – | – | 351 | – | – |
| Cc1cccc(Nn2cnc(C)c2-c2cccc(C#N)c2)c1 | > 44.7 | > 44.7 | > 44.7 | > 44.7 | – | – | 44.7 | – | – |
| COc1ccc(-c2c(C)nc(S)n2Nc2cccc(Cl)c2)cc1 | > 38.7 | > 38.7 | > 38.7 | 10.1 | – | – | 38.7 | > 38.7 | – |
| Cc1cc(C)cc(NN2C(S)=NC(C)C2c2ccccc2)c1 (stereo not given) | 1.03 | 0.87 | > 194 | > 194 | – | – | 194 | > 194 | – |
| Cc1cc(C)cc(Nn2cnc(C)c2-c2ccccc2)c1 | – | – | > 20.4 | > 20.4 | – | – | 20.4 | – | – |
| Cc1nc(S)n(Nc2ccc(F)cc2)c1-c1ccccc1 | > 220 | > 220 | > 220 | > 220 | – | – | 220 | – | – |
| CC1N=C(S)N(Nc2cccc(Br)c2)C1c1ccccc1 (stereo not given) | 9.96 | 4.52 | > 44.2 | 2.72 | – | – | 44.2 | 5.77 | – |
| Clc1cccc(Nn2cnc3c2CCCC3)c1 | – | – | – | – | > 67.3 | > 67.3 | – | – | 67.3 |
| Cc1ncn(Nc2cccc(Cl)c2)c1C | – | – | – | – | > 214 | > 214 | – | – | 214 |
| Cc1ncn(Nc2ccccc2)c1-c1ccccc1 | – | – | > 52.2 | > 52.2 | – | – | 52.2 | – | – |
| CC1N=C(S)N(Nc2cccc(F)c2)C1c1ccccc1 (stereo not given) | > 108 | 18.4 | > 108 | 33.8 | – | – | 108 | ≥ 43.4 | – |
| CC1N=C(S)N(Nc2cccc(Cl)c2)C1c1cccc(C#N)c1 (stereo not given) | ≥ 99.4 | 42 | > 99.4 | > 99.4 | – | – | 99.4 | > 99.4 | – |
| Cc1nc(SCc2ccccc2)n(Nc2cccc(Cl)c2)c1-c1ccccc1 | > 39.7 | > 39.7 | > 39.7 | > 39.7 | – | – | 39.7 | – | – |
| Cc1nc(S)n(Nc2cccc3ccccc23)c1-c1ccccc1 | 5.55 | 6.58 | 5.1 | 4.68 | – | – | 32 | 11.9 | – |

Now from value to compound, other results behind:

| IC50 [2] [µM] | IC50 [3] [µM] | IC50 [4, 7] [µM] | IC50 [5, 8] [µM] | IC50 ([4]; mt4) [µM] | IC50 ([5]; mt4) [µM] | SMILES | CC50 ([1]; Homo sapiens, MT4) [µM] | IC50 [6] [µM] | CC50 [1] [µM] |
| --- | --- | --- | --- | --- | --- | --- | --- | --- | --- |
| > 48.8 | > 48.8 | > 48.8 | > 48.8 | – | – | COC(=O)C1N=C(S)N(Nc2cccc(Cl)c2)C1C (stereo not given) | 48.8 | – | – |
| > 50 | > 50 | > 50 | > 50 | – | – | Cc1c(-c2ccccc2)nc(S)n1Nc1cccc(Cl)c1 | 50 | – | – |
| > 126 | > 126 | > 126 | > 126 | – | – | SC1=NC2CCCCC2N1Nc1cccc(Cl)c1 (stereo not given) | 126 | – | – |
| > 33.1 | > 33.1 | > 33.1 | > 33.1 | – | – | COC(=O)c1cccc(-c2c(C)ncn2Nc2cccc(Cl)c2)c1 | 33.1 | – | – |
| > 42.2 | > 42.2 | > 42.2 | > 42.2 | – | – | CC1N=C(S)N(Nc2cccc(Cl)c2)C1c1cccc(C(N)=O)c1 (stereo not given) | 42.2 | – | – |
| > 67.4 | > 67.4 | > 67.4 | > 67.4 | – | – | COC(=O)c1cccc(C2C(C)N=C(S)N2Nc2cccc(Cl)c2)c1 (stereo not given) | 67.4 | – | – |
| > 34.5 | > 34.5 | > 34.5 | > 34.5 | – | – | CCc1ccc(NN2C(S)=NC(C)C2c2ccccc2)cc1 (stereo not given) | 34.5 | – | – |
| > 190 | > 190 | > 190 | > 190 | – | – | COC(=O)C1C(C)N=C(S)N1Nc1cccc(Cl)c1 (stereo not given) | 190 | – | – |
| > 45.6 | > 45.6 | > 45.6 | > 45.6 | – | – | Cc1cccc(NN2C(S)=NC(C)C2c2cccc(C#N)c2)c1 (stereo not given) | 45.6 | – | – |
| > 147 | > 147 | > 147 | > 147 | – | – | CC1N=C(S)N(Nc2cc(Cl)ccc2Cl)C1c1ccccc1 (stereo not given) | 147 | – | – |
| > 266 | > 266 | > 266 | > 266 | – | – | CC1N=C(S)N(Nc2cccc(Cl)c2)C1C(=O)O (stereo not given) | 266 | – | – |
| > 42.1 | > 42.1 | > 42.1 | > 42.1 | – | – | CSc1nc(C)c(-c2ccccc2)n1Nc1cccc(Cl)c1 | 42.1 | – | – |
| > 33.2 | > 33.2 | > 33.2 | > 33.2 | – | – | Cc1nc(S)n(Nc2cccc(Cl)c2)c1-c1ccc(Br)cc1 | 33.2 | – | – |
| > 260 | > 260 | > 260 | > 260 | – | – | Cc1ncn(Nc2cccc(Cl)c2)c1-c1cccc(C(N)=O)c1 | 260 | – | – |
| > 162 | > 162 | > 162 | > 162 | – | – | Cc1cccc(Nn2cnc(C)c2-c2cccc(C(N)=O)c2)c1 | 162 | – | – |
| > 120 | > 120 | > 120 | > 120 | – | – | CC1N=C(S)N(Nc2cccc(Cl)c2)C1c1cccc(C(=O)O)c1 (stereo not given) | 120 | – | – |
| > 107 | > 107 | > 107 | > 107 | – | – | COC(=O)c1c(C)ncn1Nc1cccc(Cl)c1 | 107 | – | – |
| > 134 | > 134 | > 134 | > 134 | – | – | Cc1nc(S)n(Nc2ccc(Cl)cc2)c1-c1ccccc1 | 134 | – | – |
| > 191 | > 191 | > 191 | > 191 | – | – | CC1N=C(S)N(Nc2ccccc2)C1c1ccccc1 (stereo not given) | 191 | – | – |
| > 259 | > 259 | > 259 | > 259 | – | – | CC1N=C(S)N(Nc2cccc(Cl)c2)C1C (stereo not given) | 259 | – | – |
| > 181 | > 181 | > 181 | > 181 | – | – | CC1N=C(S)N(Nc2ccccc2)C1C (stereo not given) | 181 | – | – |
| > 360 | > 360 | > 360 | > 360 | – | – | Cc1cccc(NN2C(S)=NC(C)C2C)c1 (stereo not given) | 360 | – | – |
| > 187 | > 187 | > 187 | > 187 | – | – | Cc1cccc(NN2C(S)=NC(C)C2c2cccc(C(=O)O)c2)c1 (stereo not given) | 187 | – | – |
| > 53 | > 53 | > 53 | > 53 | – | – | CSc1ccc(NN2C(S)=NC(C)C2c2ccccc2)cc1 (stereo not given) | 53 | – | – |
| > 161 | > 161 | > 161 | > 161 | – | – | Cc1ncn(Nc2cccc(Cl)c2)c1-c1cccc(C(=O)O)c1 | 161 | – | – |
